For experiment [1], the target named is T1, Isocitrate dehydrogenase [NADP] cytoplasmic (Homo sapiens, UniProt O75874, R132H). The experiment can be described thus: Inhibition of N-terminal 6-His-tagged IDH1 R132H mutant (unknown origin) expressed in Escherichia coli BL21 cells using alpha-KG as substrate in presence of NADPH incubated for 40 mins by fluorescence assay. The essentials: (§1)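 His-tagged-free description: E. coli BL21 expressed, affinity-purified enzyme, 100 nmol/L R132H or 20 nmol/L R132C. Remaining NADPH was read by fluorescence (ex 355/em 460 nm). Dose-response started at 50 µmol/L, seven dilution steps. IC50 is the mean of three determinations.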
T1 sequence (O75874 2-414 R132H limits assumed): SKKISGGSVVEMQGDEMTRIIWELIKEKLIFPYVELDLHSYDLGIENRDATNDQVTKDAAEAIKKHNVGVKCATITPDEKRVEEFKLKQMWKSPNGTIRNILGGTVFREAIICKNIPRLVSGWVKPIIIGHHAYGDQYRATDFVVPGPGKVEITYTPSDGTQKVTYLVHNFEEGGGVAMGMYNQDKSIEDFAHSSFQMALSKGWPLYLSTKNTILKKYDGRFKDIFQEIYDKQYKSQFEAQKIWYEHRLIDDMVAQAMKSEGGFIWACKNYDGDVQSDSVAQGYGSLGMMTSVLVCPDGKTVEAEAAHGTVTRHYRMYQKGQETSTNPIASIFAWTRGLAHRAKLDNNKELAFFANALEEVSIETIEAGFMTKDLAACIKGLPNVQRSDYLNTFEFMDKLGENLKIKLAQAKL

The target of experiment [2] is T2, Isocitrate dehydrogenase [NADP] cytoplasmic (Homo sapiens, UniProt O75874, R132C). The experiment can be described thus: Inhibition of N-terminal 6-His-tagged IDH1 R132C mutant (unknown origin) expressed in Escherichia coli BL21 cells using alpha-KG as substrate in presence of NADPH incubated for 40 mins by fluorescence assay. Summed up:
as §1

Experiment [3] has as its target T3, Isocitrate dehydrogenase [NADP] cytoplasmic (Homo sapiens, UniProt O75874). The experiment can be described thus: Inhibition of N-terminal 6-His-tagged wild type IDH1 (unknown origin) expressed in Escherichia coli BL21 cells using alpha-KG as substrate in presence of NADPH incubated for 40 mins by fluorescence assay.
Experiment [4] has as its system Isocitrate dehydrogenase [NADP] cytoplasmic (Homo sapiens), O75874 [R132C]. The experiment can be described thus: Inhibition of IDH1 R132C mutant in human HT1080 cells assessed as induction of differentiation by measuring increase in GFAP mRNA expression at 1 umol/L after 6 days by qRT-PCR analysis. The format is cell-based. Summed up:
(§2)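 HT1080 cells in 6-well plates were exposed to 1 µmol/L compound or DMSO for 6 days. RNA was extracted with Trizol, reverse transcribed, and SOX2 and GFAP expression measured by SYBR Green real-time PCR. Values are mean ±SD of three replicates.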
(In general: In qPCR the cycle at which signal appears reflects the starting amount.)

In another experiment the test system is U-87 MG. In words: Antiproliferation activity against human U87MG cells assessed as reduction in cell viability after 72 hrs by Cell Titer-Glo luminescent assay. The format is functional, cell-based, U-87MG ATCC. Summed up: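 HT1080 (endogenous IDH1-R132C) and U-87 MG cells kept in DMEM with 10% FBS and 1% penicillin/streptomycin at 37 °C, 5% CO2. Cells were seeded in 96-well plates and, after attachment, exposed to a concentration range for 72 h in triplicate with matched DMSO control. Viable fraction was read by CellTiter-Glo luminescence. IC50 came from a nonlinear curve fit.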
For orientation: Cellular ATP, detected with luciferase, serves as a proxy for viable cell number.

The nature of experiment [5]: Selectivity ratio of IC50 for human HT1080 cells to IC50 for human U87MG cells. The format is functional.
In experiment [6] the test system is Isocitrate dehydrogenase [NADP] cytoplasmic (Homo sapiens), O75874 [R132C]. In words: Inhibition of IDH1 R132C mutant in human HT1080 cells assessed as induction of differentiation by measuring decrease in SOX2 mRNA expression at 1 umol/L after 6 days by qRT-PCR analysis. The format is cell-based. The essentials:
as §2

The target in experiment [7] is T3, Isocitrate dehydrogenase [NADP] cytoplasmic. In words: Binding affinity to N-terminal 6-His-tagged wild type IDH1 (unknown origin) expressed in BL21 cells assessed as equilibrium dissociation constant by SPR assay. Summed up: (§3)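 Assay ran on a Biacore T200 at 25 °C in HBS (10 mmol/L HEPES pH 7.4, 150 mmol/L NaCl, 0.1% DMSO). Bacterially expressed, affinity-purified protein was diluted in 10 mmol/L sodium acetate and amine-coupled to a CM5 chip. Analyte ranged 25–0.78 µmol/L for R132H/C and 50–1.56 µmol/L for WT, flowed at 30 µL/min. Association 120 s, dissociation 150 s. KD from a steady-state model.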

For experiment [8], the target named is T2, Isocitrate dehydrogenase [NADP] cytoplasmic. The experiment can be described thus: Binding affinity to N-terminal 6-His-tagged IDH1 R132C mutant (unknown origin) expressed in BL21 cells assessed as equilibrium dissociation constant by SPR assay. The essentials: as §3
The test system of another experiment is HT-1080. In words: Antiproliferation activity against human HT1080 cells assessed as reduction in cell viability after 72 hrs by Cell Titer-Glo luminescent assay. Conditions: HT-1080, 72 h.
The test system of experiment [9] is Isocitrate dehydrogenase [NADP] cytoplasmic (Homo sapiens), O75874 [R132C]. The experiment can be described thus: Inhibition of IDH1 R132C mutant in human HT1080 cells assessed as induction of differentiation by measuring increase in GFAP protein expression after at 0.125 to 1 umol/L 6 days by Western blot analysis. The format is cell-based. The essentials:
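HT1080 cells in 6-well plates received indicated concentrations or DMSO for 6 days after attachment. BCA-quantified lysates were resolved on 12% SDS-PAGE and transferred to nitrocellulose. Membranes were blocked in 5% milk, probed overnight at 4 °C with anti-GFAP and anti-GAPDH, then with HRP secondary for 2 h, and detected by ECL.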
For orientation: Immunoblotting shows a protein as a band on a membrane.

In experiment [10] the target is T1, Isocitrate dehydrogenase [NADP] cytoplasmic. The experiment can be described thus: Binding affinity to N-terminal 6-His-tagged IDH1 R132H mutant (unknown origin) expressed in BL21 cells assessed as equilibrium dissociation constant by SPR assay. Summed up: as §3

Activity calls are given as the source filed them. No cut-off for these calls is given here.

T2 sequence (O75874 2-414 R132C limits assumed): as the sequence (O75874 2-414 R132H limits assumed) above, with H131C counted along it
T3 sequence (O75874 whole entry): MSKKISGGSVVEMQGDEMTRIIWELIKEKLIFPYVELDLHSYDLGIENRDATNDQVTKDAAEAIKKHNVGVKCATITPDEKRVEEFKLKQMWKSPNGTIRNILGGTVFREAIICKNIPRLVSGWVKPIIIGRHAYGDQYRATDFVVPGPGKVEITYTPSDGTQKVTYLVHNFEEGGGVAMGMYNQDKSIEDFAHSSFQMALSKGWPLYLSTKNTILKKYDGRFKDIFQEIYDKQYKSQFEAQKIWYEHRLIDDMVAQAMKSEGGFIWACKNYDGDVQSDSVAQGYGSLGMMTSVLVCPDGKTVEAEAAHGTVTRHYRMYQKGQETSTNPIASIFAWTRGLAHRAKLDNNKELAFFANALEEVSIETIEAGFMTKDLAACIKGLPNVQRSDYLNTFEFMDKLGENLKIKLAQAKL
Chain of Isocitrate dehydrogenase [NADP] cytoplasmic (Homo sapiens), O75874 [R132C] (O75874 whole entry R132C): as the sequence (O75874 whole entry) above, with R132C counted along it

The IC50 is the point on the concentration scale where inhibition reaches its midpoint. With `CC(C)N1CCN(C(c2cc(C(C)(C)C)c(O)c(C(C)(C)C)c2)c2ccccn2)CC1` (stereo not drawn), the IC50 was found to be 4.76 µM in experiment [1], 7 µM in experiment [2] and 3 µM in experiment [3].

For `CC(C)(C)c1cc(C(SC2CCCCC2)c2ccccn2)cc(C(C)(C)C)c1O` (stereo not drawn), the 50% inhibitory concentration (IC50) in [1], in experiment [2] and in [3] was more than 50 µM in each case.

With `Cc1cccc(C(c2cc(C(C)(C)C)c(O)c(C(C)(C)C)c2)N2CCOCC2)n1` (stereo not drawn), the IC50 in [1], in experiment [2] and in experiment [3] was more than 50 µM each time.

With `CCN1CCN(C(c2cc(C(C)(C)C)c(O)c(C(C)(C)C)c2)c2ccccn2)CC1` (stereo not drawn), the IC50 in experiment [1] turned out to be 12 µM; in [2] it was 4.8 µM; in experiment [3] it was 6.4 µM.

On to `CC(C)(C)c1cc(C(OC2CCCCC2)c2ccccn2)cc(C(C)(C)C)c1O` (stereo not drawn), for which the half-inhibitory concentration (IC50) in [1], in experiment [2] and in experiment [3] was more than 50 µM each time.

For `CC(C)(C)c1cc(C(c2ccccn2)N2CCN(C(C)(C)C)CC2)cc(C(C)(C)C)c1O` (stereo not drawn), the IC50 in [1] is more than 50 µM; in experiment [2], 9 µM; in experiment [3], 8.5 µM.

With `CCCCN1CCN(C(c2cc(C(C)(C)C)c(O)c(C(C)(C)C)c2)c2ccccn2)CC1` (stereo not drawn), the half-maximal inhibitory concentration (IC50) was more than 50 µM in experiment [1], 9 µM in experiment [2] and 12.8 µM in experiment [3].

Consider `CC(C)(C)c1cc(C(c2ccccn2)N2CCOCC2)cc(C(C)(C)C)c1` (stereo not drawn), for which the IC50 in experiment [1], in experiment [2] and in experiment [3] was more than 50 µM in each case.

For the compound `Cc1cccnc1C(c1cc(C(C)(C)C)c(O)c(C(C)(C)C)c1)N1CCOCC1` (stereo not drawn), the values for the concentration for half-maximal inhibition (IC50) in experiment [1], in experiment [2] and in experiment [3] were 20 µM, 4.7 µM and 0.8 µM, respectively.

With `CN1CCN(C(c2cc(C(C)(C)C)c(O)c(C(C)(C)C)c2)c2ccccn2)CC1` (stereo not drawn), the IC50 in experiment [1] worked out at 3 µM; in [2] it was 4.9 µM; in experiment [3] it was 50 µM.

Turning to `CC(C)(C)c1cc(C(c2ccccn2)N2CCN(CC3CC3)CC2)cc(C(C)(C)C)c1O` (stereo not drawn), the IC50 in experiment [1] was more than 50 µM; in experiment [2], 18 µM; in experiment [3], 31 µM.

Consider `CC(C)(C)c1cc(C(c2ccccn2)N2CCN(C3CCCCC3)CC2)cc(C(C)(C)C)c1O` (stereo not drawn), for which the IC50 in experiment [1], in experiment [2] and in experiment [3] was more than 50 µM throughout.

On to `CN1CCN(C(c2cc(C(C)(C)C)cc(C(C)(C)C)c2)c2ccccn2)CC1` (stereo not drawn), for which the IC50 in experiment [1], in experiment [2] and in [3] was more than 50 µM in each case.

The Kd is the free concentration of one partner at which half of the binding sites on the other are occupied at equilibrium, for simple one-to-one binding. Regarding `CC(C)(C)c1cc(C(c2ccccn2)N2CCOCC2)cc(C(C)(C)C)c1O` (stereo not drawn), the inhibition entry in experiment [4], in experiment [6] and in experiment [9] was “Active” throughout. In addition, the half-inhibitory concentration (IC50) was determined as 48.7 µM with U-87 MG; 0.41 µM in [1]; 2.7 µM in experiment [2]; 43.7 µM in experiment [3]; 5 µM in the experiment on HT-1080. In [5], the “Ratio IC50” value came to 10. Further, the Kd was more than 50 µM in experiment [7], 0.72 µM in experiment [8] and 3.8 µM in experiment [10].

As to `CC(C)(C)c1cc(C(c2cccc(F)c2)N2CCOCC2)cc(C(C)(C)C)c1O` (stereo not drawn), the IC50 in experiment [1], in [2] and in [3] was more than 50 µM throughout.

`Cc1ccccc1C(C(=O)NC1CCCCC1)N(C(=O)Cn1ccnc1C)c1cccc(F)c1` (stereo not drawn): in experiment [1], the IC50 came out at 0.082 µM.

`CC(C)(C)c1cc(C(c2ccccn2)N2CCN(c3ccccc3)CC2)cc(C(C)(C)C)c1O` (stereo not drawn): the IC50 in experiment [1], in experiment [2] and in experiment [3] was more than 50 µM throughout.

For the origin of these results see ChEMBL document CHEMBL4387756, “Discovery of DC_H31 as potential mutant IDH1 inhibitor through NADPH-based high throughput screening” (Bioorg Med Chem, 2019).
